Assay results of several laboratories.
Organism: Mycolicibacterium smegmatis
Read-out: microbial growth

`CC(C)=CCC/C(C)=C/CNCCOC(C)(C)C` gave an MIC of 50 µg/mL.
For `NC[C@H]1O[C@@H](O[C@@H]([C@H](NCCCC(=O)NCc2ccc(N3CCC(Oc4ccc(OC(F)(F)F)cc4)CC3)cc2)C(N)=O)[C@H]2O[C@@H](n3ccc(=O)[nH]c3=O)C(O)C2O)[C@H](O)[C@@H]1O` (stereo partly shown), the MIC was 0.2 µg/mL (ATCC607).
For `NNC(=O)c1ccncc1`, the MIC was 1 µg/mL.
With `O=C(Nc1ccc2c(c1)OC(F)(F)O2)Nc1ccc(Cl)c(C(F)(F)F)c1` the MIC was 6 µM (MC2155).
`CO[C@H]1/C=C/O[C@@]2(C)Oc3c(C)c(O)c4c(O)c(c(/C=N/N5CCN(C)CC5)c(O)c4c3C2=O)NC(=O)/C(C)=C\C=C\[C@H](C)[C@H](O)[C@@H](C)[C@@H](O)[C@@H](C)[C@H](OC(C)=O)[C@@H]1C` has an MIC of 1.58 µg/mL (resazurin; ATCC607; 72 h).
With `Cc1ccc(-c2nc3ccc(C)cn3c2CC(=O)N(C)C)cc1` the MIC was greater than 50 µM (broth dilution).
For `CN[C@H](CC(C)C)C(=O)N[C@H]1C(=O)N[C@@H](CC(N)=O)C(=O)N[C@H]2C(=O)N[C@H]3C(=O)N[C@H](C(=O)N[C@H](C(=O)O)c4cc(O)cc(O)c4-c4cc3ccc4O)[C@H](O)c3ccc(c(Cl)c3)Oc3cc2cc(c3O[C@@H]2O[C@H](CO)[C@@H](O)[C@H](O)[C@H]2O[C@H]2C[C@](C)(N)[C@H](O)[C@H](C)O2)Oc2ccc(cc2Cl)[C@H]1O`, the MIC was 0.78 µg/mL (resazurin; MC^2155; 24 h).
The MIC of `CN[C@@H]1[C@@H](O)[C@@H](O[C@@H]2[C@@H](O)[C@H](O[C@H]3O[C@H]([C@@H](C)O)[C@@H](O)[C@H](O)[C@H]3N)[C@@H](N)C[C@H]2N)OC[C@]1(C)O` is reported as 8 µg/mL (broth dilution; 72 h).
`CCC(C)(C)C(=O)Oc1ccccc1C(=O)Nc1ncc([N+](=O)[O-])s1` has an MIC of greater than 25 µM (agar dilution; MC^2155).
For `CC(C)=CCC/C(C)=C/CNCCCOC1C2CC3CC(C2)CC1C3` (stereo not shown), the MIC was 6.2 µg/mL.
`CO[C@H]1/C=C/O[C@@]2(C)Oc3c(C)c(O)c4c(O)c(c(/C=N/N5CCN(C)CC5)c(O)c4c3C2=O)NC(=O)/C(C)=C\C=C\[C@H](C)[C@H](O)[C@@H](C)[C@@H](O)[C@@H](C)[C@H](OC(C)=O)[C@@H]1C` gave an MIC of greater than 200 µg/mL (broth dilution; ATCC607).
`CC(C)=CCC/C(C)=C/COCCNC1C2CC3CC(C2)CC1C3` (stereo not shown) has an MIC of 6.2 µg/mL.
For `CO[C@H]1/C=C/O[C@@]2(C)Oc3c(C)c(O)c4c(O)c(c(/C=N/N5CCN(C)CC5)c(O)c4c3C2=O)NC(=O)/C(C)=C\C=C\[C@H](C)[C@H](O)[C@@H](C)[C@@H](O)[C@@H](C)[C@H](OC(C)=O)[C@@H]1C`, the MIC was 2 µg/mL.
The MIC of `Nc1ccc(C(=O)O)c(O)c1` is reported as 1.25 µg/mL (broth dilution; MC^2155).
The MIC of `CO[C@H]1/C=C/O[C@@]2(C)Oc3c(C)c(O)c4c(O)c(c(/C=N/N5CCN(C)CC5)c(O)c4c3C2=O)NC(=O)/C(C)=C\C=C\[C@H](C)[C@H](O)[C@@H](C)[C@@H](O)[C@@H](C)[C@H](OC(C)=O)[C@@H]1C` is reported as greater than 25 µg/mL (agar dilution).
The MIC of `CC(C)=CCC/C(C)=C/CNC(=O)COC1C2CC3CC(C2)CC1C3` (stereo not shown) is reported as 6.2 µg/mL.
The MIC of `COC1C(O)C(n2ccc(=O)[nH]c2=O)OC1C(OC1OC(C(=O)NC2CCCCNC2=O)=CC(O)C1O)C(N)=O` (stereo not shown) is reported as 6.5 µg/mL (broth dilution; ATCC607).
With `CC(C)=CCC/C(C)=C/CNCCOc1cccc2ccccc12` the MIC was 12 µg/mL.
`C[C@@H]([C@H](N)C(=O)N[C@H](C(=O)O)[C@H]1O[C@@H](n2ccc(=O)[nH]c2=O)[C@H](O)[C@@H]1O)[C@H](O)c1ccc(O)cn1` has an MIC of greater than 50 µg/mL (resazurin; ATCC607; 72 h).
